Test results published in ChEMBL document CHEMBL4706613, “Novel 3-substituted coumarins as selective human carbonic anhydrase IX and XII inhibitors: Synthesis, biological and molecular dynamics analysis” (Eur J Med Chem, 2021).

Assays:
Carbonic anhydrase 1 [1] = biological target: T1, Carbonic anhydrase 1 (Homo sapiens, UniProt P00915); assay: Inhibition of human CA1 preincubated for 15 mins by phenol red dye based stopped flow CO2 hydration assay
Carbonic anhydrase 2 [2] = biological target: T2, Carbonic anhydrase 2 (Homo sapiens, UniProt P00918); assay: Inhibition of human CA2 preincubated for 15 mins by phenol red dye based stopped flow CO2 hydration assay
Carbonic anhydrase 9 [3] = biological target: T3, Carbonic anhydrase 9 (Homo sapiens, UniProt Q16790); assay: Inhibition of human CA9 preincubated for 15 mins by phenol red dye based stopped flow CO2 hydration assay
Carbonic anhydrase 1 [4] = biological target: T1, Carbonic anhydrase 1; assay: Inhibition of human CA1 preincubated for 6 hrs by phenol red dye based stopped flow CO2 hydration assay
Summary of the method: (§1)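 Ki values are the mean of three separate assays, with errors within ±5–10% of the reported values. Coumarin derivatives were incubated with the enzyme for 6 h before measurement.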

Carbonic anhydrase 2 [5] = biological target: T2, Carbonic anhydrase 2; assay: Inhibition of human CA2 preincubated for 6 hrs by phenol red dye based stopped flow CO2 hydration assay; summary of the method: as §1
Carbonic anhydrase 9 [6] = biological target: T3, Carbonic anhydrase 9; assay: Inhibition of human CA9 preincubated for 6 hrs by phenol red dye based stopped flow CO2 hydration assay; summary of the method: as §1
Carbonic anhydrase 12 = Carbonic anhydrase 12 (Homo sapiens, UniProt O43570); assay: Inhibition of human CA12 preincubated for 6 hrs by phenol red dye based stopped flow CO2 hydration assay
Chain of Carbonic anhydrase 12 (O43570 whole entry): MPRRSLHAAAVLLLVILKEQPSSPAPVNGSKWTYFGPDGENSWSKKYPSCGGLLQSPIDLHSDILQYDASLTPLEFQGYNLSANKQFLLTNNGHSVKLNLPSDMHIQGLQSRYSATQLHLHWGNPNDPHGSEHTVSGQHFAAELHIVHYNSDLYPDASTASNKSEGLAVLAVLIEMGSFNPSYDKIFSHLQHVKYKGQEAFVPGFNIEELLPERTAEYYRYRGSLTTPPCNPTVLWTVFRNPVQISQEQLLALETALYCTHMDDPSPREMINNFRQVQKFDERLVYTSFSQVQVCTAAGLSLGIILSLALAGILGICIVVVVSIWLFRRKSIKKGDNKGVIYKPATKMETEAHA

T1 sequence (P00915 whole entry): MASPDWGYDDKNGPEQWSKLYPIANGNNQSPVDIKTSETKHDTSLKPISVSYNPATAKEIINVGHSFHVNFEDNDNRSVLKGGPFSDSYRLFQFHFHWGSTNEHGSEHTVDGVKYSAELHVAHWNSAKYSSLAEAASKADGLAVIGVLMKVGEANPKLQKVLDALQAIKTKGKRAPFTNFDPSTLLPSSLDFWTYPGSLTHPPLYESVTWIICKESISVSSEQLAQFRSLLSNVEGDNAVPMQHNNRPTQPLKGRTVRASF

Ki (Carbonic anhydrase 1 [1]) | Ki (Carbonic anhydrase 2 [2]) | Ki (Carbonic anhydrase 9 [3]) | Ki (Carbonic anhydrase 1 [4]) | Ki (Carbonic anhydrase 2 [5]) | Ki (Carbonic anhydrase 9 [6]) | Ki (Carbonic anhydrase 12) | Compound
3460 nM | 276 nM | 63.6 nM |  |  |  |  | NS(=O)(=O)c1ccc(N/N=C(\CS(=O)(=O)c2ccccc2)c2cc3cc(Br)ccc3oc2=O)cc1
3960 nM | 538 nM |  |  |  |  |  | Cc1ccc(S(=O)(=O)C/C(=N\Nc2ccc(S(N)(=O)=O)cc2)c2cc3cc(Br)ccc3oc2=O)cc1
1540 nM | 225 nM | 18.6 nM |  |  |  |  | NS(=O)(=O)c1ccc(C(=O)N/N=C(\CS(=O)(=O)c2ccccc2)c2cc3ccccc3oc2=O)cc1
 |  |  | > 100000 nM | > 100000 nM | 3940 nM |  | Cc1ccc(S(=O)(=O)C/C(=N\Nc2ccccc2)c2cc3ccccc3oc2=O)cc1
 |  | 24.2 nM |  |  |  |  | C/C(=N\Nc1ccc(S(N)(=O)=O)cc1)c1cc2cc(Br)ccc2oc1=O
 |  |  | > 100000 nM | > 100000 nM | 1500 nM |  | O=c1oc2ccccc2cc1/C(CS(=O)(=O)c1ccccc1)=N/Nc1ccccc1
 |  |  | > 100000 nM | > 100000 nM | 8110 nM |  | Cc1ccc(S(=O)(=O)C/C(=N\Nc2ccccc2)c2cc3cc(Br)ccc3oc2=O)cc1
 |  |  | > 100000 nM | > 100000 nM | 4640 nM |  | O=c1oc2ccc(Br)cc2cc1/C(CS(=O)(=O)c1ccccc1)=N/Nc1ccccc1
824 nM | 442 nM | 89.1 nM |  |  |  |  | NS(=O)(=O)c1ccc(N/N=C(\CS(=O)(=O)c2ccccc2)c2cc3ccccc3oc2=O)cc1
 |  |  | > 100000 nM | > 100000 nM | 8860 nM |  | O=C(N/N=C(\CS(=O)(=O)c1ccccc1)c1cc2cc(Br)ccc2oc1=O)c1ccccc1
2600 nM | 560 nM | 76 nM |  |  |  |  | Cc1ccc(S(=O)(=O)C/C(=N\Nc2ccc(S(N)(=O)=O)cc2)c2cc3ccccc3oc2=O)cc1
 |  | 43.8 nM |  |  |  |  | C/C(=N\Nc1ccc(S(N)(=O)=O)cc1)c1cc2ccccc2oc1=O
77.6 nM | 26.3 nM | 31.6 nM |  |  |  |  | C/C(=N\NC(=O)c1ccc(S(N)(=O)=O)cc1)c1cc2ccccc2oc1=O
 |  |  | > 100000 nM | > 100000 nM | 87.2 nM |  | Cc1ccc(S(=O)(=O)CC(=O)c2cc3cc(Br)ccc3oc2=O)cc1
 |  |  | > 100000 nM | > 100000 nM | 41.4 nM | 60.1 nM | O=C(CS(=O)(=O)c1ccccc1)c1cc2ccccc2oc1=O
 |  |  | > 100000 nM | > 100000 nM | 16000 nM |  | O=C(N/N=C(\CS(=O)(=O)c1ccccc1)c1cc2ccccc2oc1=O)c1ccccc1
 |  |  | > 100000 nM | > 100000 nM | 66.3 nM |  | Cc1ccc(S(=O)(=O)CC(=O)c2cc3ccccc3oc2=O)cc1
92.5 nM | 12.1 nM | 19.8 nM |  |  |  |  | C/C(=N\NC(=O)c1ccc(S(N)(=O)=O)cc1)c1cc2cc(Br)ccc2oc1=O
 |  |  | > 100000 nM | > 100000 nM | 76.6 nM |  | O=C(CS(=O)(=O)c1ccccc1)c1cc2cc(Br)ccc2oc1=O
1350 nM | 365 nM | 42.1 nM |  |  |  |  | Cc1ccc(S(=O)(=O)C/C(=N\NC(=O)c2ccc(S(N)(=O)=O)cc2)c2cc3ccccc3oc2=O)cc1
